The source made the active and inactive calls. No cut-off for these calls is given here.
Assays:
Cytochrome P450 2C9 = Cytochrome P450 2C9 (Homo sapiens, UniProt P11712); assay: Inhibition of human microsomal CYP2C9 expressed in baculovirus infected BTI-TN-5B1-4 cells incubated for 30 mins by luciferase assay
Leishmania infantum [1] = assay: Antileishmanial activity against Leishmania infantum amastigote form; type: functional, organism-based
How it was run: (§1)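 Intramacrophage L. infantum amastigotes in THP-1-derived macrophages, tested at 50 μM or in dose-response. Plates held 72 h at 37 °C, 5% CO2. Medium was replaced by PBS, macrophages lysed, and parasites read by Steady-Glo luminescence. High-content imaging gave host cell number, infection ratio (infected/total cells) and parasites per infected cell. Values are means of at least two independent experiments.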

[2] = Cytotoxicity against human THP1 cells assessed as decrease in viable cells after 72 hrs by MTT assay; type: cell-based, THP-1; details: THP1 cells
How it was run: (§2)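 THP-1-derived macrophages exposed to compounds for 72 h, tested at 100 μM or in dose-response; viability read by MTT colorimetric assay.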

Leishmania infantum [3] = assay: Antileishmanial activity against Leishmania infantum amastigote form after 72 hrs by steady-Glo reagent based assay; type: functional, organism-based; how it was run: as §1
[4] = Cytotoxicity against human U2OS cells assessed as decrease in viable cells after 72 hrs by cell number count in anti-T. cruzi high content imaging assay; details: U2OS cells
[5] = Cytotoxicity against human U2OS cells assessed as viable cells at 50 uM after 72 hrs by MTT assay relative to control; type: cell-based; details: read-out: Activity
Trypanosoma brucei [6] = assay: Antitrypanosomal activity against Trypanosoma brucei Lister 427 bloodstream form at 10 uM after 72 hrs by resazurin dye-based assay relative to control; type: functional
CYP2C19 = CYP2C19 (Homo sapiens, UniProt P33261); assay: Inhibition of human microsomal CYP2C19 expressed in baculovirus infected BTI-TN-5B1-4 cells at 10 uM incubated for 30 mins by luciferase assay relative to control; type: ADME
CYP2C19, sequence (P33261 whole entry): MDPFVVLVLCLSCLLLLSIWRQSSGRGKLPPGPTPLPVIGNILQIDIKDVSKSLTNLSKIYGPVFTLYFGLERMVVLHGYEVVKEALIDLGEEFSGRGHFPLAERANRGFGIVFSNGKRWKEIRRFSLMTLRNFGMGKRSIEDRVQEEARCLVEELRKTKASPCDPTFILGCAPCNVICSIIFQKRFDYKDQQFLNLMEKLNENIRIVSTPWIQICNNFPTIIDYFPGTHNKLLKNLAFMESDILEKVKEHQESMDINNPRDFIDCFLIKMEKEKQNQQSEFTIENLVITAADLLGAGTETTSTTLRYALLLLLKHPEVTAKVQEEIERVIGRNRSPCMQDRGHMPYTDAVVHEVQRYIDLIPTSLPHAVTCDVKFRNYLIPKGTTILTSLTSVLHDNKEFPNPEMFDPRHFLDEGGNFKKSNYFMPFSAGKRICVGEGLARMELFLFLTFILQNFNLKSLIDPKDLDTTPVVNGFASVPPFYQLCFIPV
How it was run: (§3)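 CYP1A2, 2C9, 2C19, 2D6 and 3A4 in microsomes from baculovirus-infected insect cells, each with a P450-Glo luminogenic substrate. Inhibition read as loss of light; single-point at 10 μM, triplicate.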

hERG (KCNH2) = hERG (KCNH2) (Homo sapiens, UniProt Q12809); assay: Inhibition of human ERG at 10 uM incubated for 2 hrs by fluorescence polarisation assay relative to control
hERG (KCNH2), sequence (Q12809 whole entry): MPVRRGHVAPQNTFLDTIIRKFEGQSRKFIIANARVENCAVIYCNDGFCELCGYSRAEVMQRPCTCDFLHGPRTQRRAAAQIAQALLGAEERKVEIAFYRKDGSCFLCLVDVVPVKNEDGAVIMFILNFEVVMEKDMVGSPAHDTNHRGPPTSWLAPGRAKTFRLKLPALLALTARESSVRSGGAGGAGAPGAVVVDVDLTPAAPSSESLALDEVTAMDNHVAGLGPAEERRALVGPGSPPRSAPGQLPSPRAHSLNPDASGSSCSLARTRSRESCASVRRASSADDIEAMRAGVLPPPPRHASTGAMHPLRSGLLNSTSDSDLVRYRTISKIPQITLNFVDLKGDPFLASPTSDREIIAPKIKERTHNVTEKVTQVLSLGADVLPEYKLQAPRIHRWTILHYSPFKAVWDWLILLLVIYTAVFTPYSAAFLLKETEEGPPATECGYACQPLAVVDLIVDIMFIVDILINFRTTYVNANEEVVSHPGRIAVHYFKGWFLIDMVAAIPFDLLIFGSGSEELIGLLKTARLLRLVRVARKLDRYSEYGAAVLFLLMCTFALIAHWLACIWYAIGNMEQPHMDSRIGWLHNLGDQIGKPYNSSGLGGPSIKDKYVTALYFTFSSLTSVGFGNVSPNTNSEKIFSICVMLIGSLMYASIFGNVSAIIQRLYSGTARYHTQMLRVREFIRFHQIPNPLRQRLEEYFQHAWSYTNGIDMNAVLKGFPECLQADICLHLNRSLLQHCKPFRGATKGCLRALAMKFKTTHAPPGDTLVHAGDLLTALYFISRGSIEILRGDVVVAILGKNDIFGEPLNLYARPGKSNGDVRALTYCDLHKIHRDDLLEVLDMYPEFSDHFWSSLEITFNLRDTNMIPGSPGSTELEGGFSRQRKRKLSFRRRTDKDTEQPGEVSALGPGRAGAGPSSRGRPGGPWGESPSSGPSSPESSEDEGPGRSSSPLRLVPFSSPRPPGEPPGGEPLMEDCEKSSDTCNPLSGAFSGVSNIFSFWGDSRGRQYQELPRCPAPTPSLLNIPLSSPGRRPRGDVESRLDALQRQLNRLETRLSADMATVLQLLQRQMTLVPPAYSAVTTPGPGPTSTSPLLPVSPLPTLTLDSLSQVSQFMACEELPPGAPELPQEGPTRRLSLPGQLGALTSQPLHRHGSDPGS

CYP2C9 = CYP2C9 (Homo sapiens, UniProt P11712); assay: Inhibition of human microsomal CYP2C9 expressed in baculovirus infected BTI-TN-5B1-4 cells at 10 uM incubated for 30 mins by luciferase assay relative to control; type: ADME; how it was run: as §3
CYP2C9, sequence (P11712 whole entry): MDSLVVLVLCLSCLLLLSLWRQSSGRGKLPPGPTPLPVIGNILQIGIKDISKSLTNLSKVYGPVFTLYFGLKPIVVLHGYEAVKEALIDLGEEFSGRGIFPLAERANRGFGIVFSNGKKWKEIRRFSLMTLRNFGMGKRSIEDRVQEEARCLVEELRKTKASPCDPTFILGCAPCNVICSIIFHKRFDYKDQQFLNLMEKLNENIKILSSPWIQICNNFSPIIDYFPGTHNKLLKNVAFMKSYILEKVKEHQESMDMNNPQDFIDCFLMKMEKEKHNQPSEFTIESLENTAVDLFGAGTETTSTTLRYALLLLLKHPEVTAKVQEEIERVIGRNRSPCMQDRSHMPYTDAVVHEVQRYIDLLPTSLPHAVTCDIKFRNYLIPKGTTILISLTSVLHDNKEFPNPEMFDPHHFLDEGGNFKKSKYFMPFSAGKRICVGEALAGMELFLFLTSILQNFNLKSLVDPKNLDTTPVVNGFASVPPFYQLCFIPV

[7] = Cytotoxicity against human THP1 cells assessed as viable cells at 100 uM after 72 hrs by MTT assay relative to control; type: cell-based, THP-1; details: read-out: Activity; how it was run: as §2
CYP2D6 = CYP2D6 (Homo sapiens, UniProt P10635); assay: Inhibition of human microsomal CYP2D6 expressed in baculovirus infected BTI-TN-5B1-4 cells at 10 uM incubated for 30 mins by luciferase assay relative to control; type: ADME; how it was run: as §3
CYP2D6, sequence (P10635 whole entry): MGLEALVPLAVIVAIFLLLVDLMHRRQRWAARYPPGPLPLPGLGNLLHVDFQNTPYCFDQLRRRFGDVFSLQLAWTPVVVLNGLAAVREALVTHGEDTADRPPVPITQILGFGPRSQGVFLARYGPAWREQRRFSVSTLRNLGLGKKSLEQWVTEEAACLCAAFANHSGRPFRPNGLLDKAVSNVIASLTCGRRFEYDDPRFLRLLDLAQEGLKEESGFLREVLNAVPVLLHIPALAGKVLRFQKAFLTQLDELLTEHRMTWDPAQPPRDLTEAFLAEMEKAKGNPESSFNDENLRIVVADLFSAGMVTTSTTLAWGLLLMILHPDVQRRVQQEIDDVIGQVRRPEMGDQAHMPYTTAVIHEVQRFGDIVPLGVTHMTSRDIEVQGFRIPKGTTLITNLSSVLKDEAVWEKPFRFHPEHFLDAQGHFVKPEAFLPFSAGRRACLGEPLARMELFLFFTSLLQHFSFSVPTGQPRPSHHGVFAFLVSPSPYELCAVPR

[8] = Cytotoxicity against human WI38 cells assessed as growth inhibition at 10 uM after 48 hrs by CellTiter-Glo assay relative to control; values are per cent of control; details: WI38 cells
CYP1A2 = target: T1, CYP1A2 (Homo sapiens, UniProt P05177); assay: Inhibition of human microsomal CYP1A2 expressed in baculovirus infected BTI-TN-5B1-4 cells at 10 uM incubated for 30 mins by luciferase assay relative to control; type: ADME; how it was run: as §3
T1 sequence (P05177 whole entry): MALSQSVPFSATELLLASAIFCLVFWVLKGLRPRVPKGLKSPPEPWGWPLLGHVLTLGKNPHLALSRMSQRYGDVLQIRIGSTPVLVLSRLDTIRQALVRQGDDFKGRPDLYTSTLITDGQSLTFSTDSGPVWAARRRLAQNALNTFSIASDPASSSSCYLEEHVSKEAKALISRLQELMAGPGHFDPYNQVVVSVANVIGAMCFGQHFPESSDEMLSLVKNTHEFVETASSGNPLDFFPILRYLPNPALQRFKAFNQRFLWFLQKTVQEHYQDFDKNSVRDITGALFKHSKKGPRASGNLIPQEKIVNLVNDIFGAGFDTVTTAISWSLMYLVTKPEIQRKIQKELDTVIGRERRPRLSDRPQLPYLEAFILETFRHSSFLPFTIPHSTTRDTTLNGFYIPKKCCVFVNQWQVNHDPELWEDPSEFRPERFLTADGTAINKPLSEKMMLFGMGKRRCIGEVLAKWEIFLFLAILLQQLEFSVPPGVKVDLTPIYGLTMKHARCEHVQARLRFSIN

CYP3A4 = CYP3A4 (Homo sapiens, UniProt P08684); assay: Inhibition of human microsomal CYP3A4 expressed in baculovirus infected BTI-TN-5B1-4 cells at 10 uM incubated for 30 mins by luciferase assay relative to control; type: ADME; how it was run: as §3
CYP3A4, sequence (P08684 whole entry): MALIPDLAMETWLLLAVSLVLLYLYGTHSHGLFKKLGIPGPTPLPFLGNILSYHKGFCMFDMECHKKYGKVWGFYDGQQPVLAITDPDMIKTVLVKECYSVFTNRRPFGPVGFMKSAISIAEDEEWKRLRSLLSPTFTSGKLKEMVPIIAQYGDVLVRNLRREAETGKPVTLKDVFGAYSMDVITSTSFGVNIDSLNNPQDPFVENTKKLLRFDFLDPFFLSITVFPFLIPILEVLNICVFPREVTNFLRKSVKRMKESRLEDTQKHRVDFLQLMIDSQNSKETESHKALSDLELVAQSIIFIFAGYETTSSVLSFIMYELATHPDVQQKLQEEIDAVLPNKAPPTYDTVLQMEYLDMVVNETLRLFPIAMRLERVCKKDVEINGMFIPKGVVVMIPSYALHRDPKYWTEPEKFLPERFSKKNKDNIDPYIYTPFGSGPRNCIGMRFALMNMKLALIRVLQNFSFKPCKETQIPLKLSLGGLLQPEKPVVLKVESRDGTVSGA

Trypanosoma brucei [9] = assay: Antitrypanosomal activity against Trypanosoma brucei Lister 427 bloodstream form assessed as parasite growth inhibition at 50 uM after 72 hrs by SYBR Green assay relative to control; type: functional; details: for inhibition of growth at 50 µM: Lister 427, 72 h, read-out: GI
Trypanosoma brucei [10] = assay: Potentiation of methotrexate-induced antitrypanosomal activity against Trypanosoma brucei Lister 427 bloodstream form at 10 uM after 72 hrs by resazurin dye-based assay; type: functional
[11] = Cytotoxicity against human A549 cells assessed as growth inhibition at 10 uM after 48 hrs by CellTiter-Glo assay relative to control; values are per cent of control; details: A549 cells
Trypanosoma cruzi [12] = assay: Antitrypanosomal activity against Trypanosoma cruzi amastigote form infected in human U2OS cells assessed as parasite growth inhibition after 72 hrs; type: functional, organism-based
How it was run: (§4)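 U2OS monolayers grown for 24 h, then infected with tissue-derived trypomastigotes of T. cruzi Y strain. Compounds were added 24 h after infection at 50 μM (single-point) or in dose-response, with 72 h exposure. Plates were fixed, stained and analysed by high-content imaging; activity was normalized to infected and non-infected controls. Means of at least two experiments; benznidazole as reference.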

Trypanosoma brucei [13] = assay: Potentiation of methotrexate-induced antitrypanosomal activity against Trypanosoma brucei Lister 427 bloodstream form at 10 uM after 72 hrs by resazurin dye-based assay relative to control; type: functional
[14] = Cytotoxicity against human 786-O cells assessed as inhibition of mitochondrial viability at 10 uM after 6 hrs by CMXRos staining based assay relative to control; type: cell-based, 786-0; details: read-out: INH
How it was run: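 Mitochondrial toxicity monitored by MitoTracker Red CMXRos uptake and high-content imaging; compound at 10 μM, triplicate.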

[15] = target: T2, Pteridine reductase 1 (Leishmania major) (UniProt Q01782); assay: Inhibition of Leishmania major PTR1 at 50 uM using H2B as substrate in presence of NADPH by photometric analysis relative to control
T2 sequence (whole entry): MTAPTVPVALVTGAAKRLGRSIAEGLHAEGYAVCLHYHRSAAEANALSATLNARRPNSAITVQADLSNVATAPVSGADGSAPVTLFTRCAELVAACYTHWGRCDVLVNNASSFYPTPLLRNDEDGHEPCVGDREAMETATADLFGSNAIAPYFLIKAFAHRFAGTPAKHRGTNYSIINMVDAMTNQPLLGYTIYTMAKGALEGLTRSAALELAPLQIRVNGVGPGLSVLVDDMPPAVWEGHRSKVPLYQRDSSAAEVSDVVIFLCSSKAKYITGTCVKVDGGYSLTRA

Aurora kinase B = Aurora kinase B (Homo sapiens, UniProt Q96GD4); assay: Inhibition of recombinant full-length human aurora B kinase expressed in baculovirus system at 10 uM using MBP as substrate incubated for 45 mins by ADP-glo kinase assay; details: probe MBP
Aurora kinase B, sequence (Q96GD4 whole entry): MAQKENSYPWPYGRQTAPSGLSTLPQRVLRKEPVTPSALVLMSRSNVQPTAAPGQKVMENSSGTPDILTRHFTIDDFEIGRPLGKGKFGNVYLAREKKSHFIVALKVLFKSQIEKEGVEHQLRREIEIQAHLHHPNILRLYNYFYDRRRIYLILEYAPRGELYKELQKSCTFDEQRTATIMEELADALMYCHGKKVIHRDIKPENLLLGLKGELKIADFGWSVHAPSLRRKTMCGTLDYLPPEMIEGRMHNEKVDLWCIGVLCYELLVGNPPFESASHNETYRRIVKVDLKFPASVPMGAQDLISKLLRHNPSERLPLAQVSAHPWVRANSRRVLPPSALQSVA
How it was run: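 Aurora B activity measured as ADP formation via coupled luciferase ADP-Glo luminescence; single-point at 10 μM, triplicate.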

[16] = Selectivity index, ratio of CC50 for human U2OS cells to EC50 for Trypanosoma cruzi amastigote form; type: toxicity; details: read-out: Ratio CC50/EC50
How it was run: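 Selectivity index = CC50 in the human host or cytotoxicity cell line divided by parasite EC50.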

Leishmania infantum [17] = assay: Antileishmanial activity against Leishmania infantum amastigote form assessed as parasite growth inhibition at 50 uM after 72 hrs by steady-Glo reagent based assay relative to control; type: functional; details: for inhibition of growth at 50 µM: read-out: GI; how it was run: as §1
Trypanosoma cruzi [18] = assay: Antitrypanosomal activity against Trypanosoma cruzi amastigote form infected in human U2OS cells assessed as parasite growth inhibition at 50 uM after 72 hrs relative to control; type: functional; details: read-out: GI; how it was run: as §4
[19] = target: T3, Pteridine reductase, putative (Trypanosoma brucei) (UniProt Q581W1); assay: Inhibition of Trypanosoma brucei PTR1 at 50 uM using H2B as substrate in presence of NADPH by photometric analysis relative to control
T3 sequence (whole entry): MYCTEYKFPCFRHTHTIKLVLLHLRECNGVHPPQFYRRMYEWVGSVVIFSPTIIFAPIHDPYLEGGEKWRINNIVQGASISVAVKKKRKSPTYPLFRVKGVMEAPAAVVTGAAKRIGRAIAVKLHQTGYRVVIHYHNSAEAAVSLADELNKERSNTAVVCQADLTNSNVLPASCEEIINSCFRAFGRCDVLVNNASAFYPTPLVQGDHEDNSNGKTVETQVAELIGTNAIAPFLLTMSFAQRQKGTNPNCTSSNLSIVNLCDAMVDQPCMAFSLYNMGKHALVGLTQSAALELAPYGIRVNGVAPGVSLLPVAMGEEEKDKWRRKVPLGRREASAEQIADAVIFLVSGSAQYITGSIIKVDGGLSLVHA

Trypanosoma brucei [20] = assay: Antitrypanosomal activity against Trypanosoma brucei Lister 427 bloodstream form after 72 hrs by SYBR Green assay; type: functional, organism-based; details: Lister 427, 72 h

Cytochrome P450 2C9, sequence (P11712 whole entry): as the sequence (P11712 whole entry) above

Structure (SMILES)	CC50 at 72 h [2]	CC50 at 72 h [4]	viability at 72 h, 50 µM [5]	Activity (Trypanosoma brucei [6])	inhibition at 0.5 h, 10 µM (CYP2C19)	inhibition at 2 h, 10 µM (hERG (KCNH2))	inhibition at 0.5 h, 10 µM (CYP2C9)	viability at 72 h, 100 µM [7]	inhibition at 0.5 h, 10 µM (CYP2D6)	cell growth (% of control) at 48 h, 10 µM [8]	inhibition at 0.5 h, 10 µM (CYP1A2)	inhibition at 0.5 h, 10 µM (CYP3A4)	PF (Trypanosoma brucei [10])	cell growth (% of control) at 48 h, 10 µM [11]	EC50 (Trypanosoma cruzi [12])	Activity (Trypanosoma brucei [13])	cytotoxicity at 6 h, 10 µM [14]	inhibition [15]	inhibition at 0.75 h, 10 µM (Aurora kinase B)	selectivity ratio [16]	other results
C[C@@H]1[C@H](O)[C@@H](C)/C=C/C=C/C=C/C=C/C=C/C=C/C=C/[C@H](O[C@@H]2O[C@H](C)[C@@H](O)[C@H](N)[C@@H]2O)C[C@@H]2O[C@](O)(C[C@@H](O)C[C@@H](O)[C@H](O)CC[C@@H](O)C[C@@H](O)CC(=O)O[C@H]1C)C[C@H](O)[C@H]2C(=O)O [AMPHOTERICIN B]	16.9 µM	–	–	–	–	–	–	–	–	–	–	–	–	–	–	–	–	–	–	–	IC50 (Cytochrome P450 2C9): > 100 µM; EC50 (Leishmania infantum [1]): 1.14 µM; EC50 (Leishmania infantum [3]): 0.2 µM
CCCCCCCCCCCCCCCCOP(=O)([O-])OCC[N+](C)(C)C [MILTEFOSINE]	15 µM	11.5 µM	–	–	–	–	–	–	–	–	–	–	–	–	–	–	–	–	–	–	IC50 (Cytochrome P450 2C9): > 100 µM; EC50 (Leishmania infantum [1]): 1.29 µM; EC50 (Leishmania infantum [3]): 2.51 to 2.8 µM
NC(=S)N/N=C/c1ccc(-c2ccccc2)cc1	–	> 44 µM	116%	19.33%	32.1%	38.5%	98.4%	46.4%	26.8%	104%	76.6%	-16.1%	1.85	138%	4.17 µM	80.67%	16.1%	3.57%	-35.7%	> 1	growth inhibition (GI) (Trypanosoma brucei [9]): inactive; growth inhibition (GI) (Leishmania infantum [17]): inactive; inhibition of growth at 50 µM (Trypanosoma cruzi [18]): 95.2%; inhibition [19]: inactive
CSc1ccc(/C=N/NC(N)=S)cc1	–	> 44 µM	42.7%	15.33%	-38.2%	-2.87%	12.4%	35.7%	35.9%	107%	27%	-15.9%	2.24	136%	2.58 to 29.5 µM	88.67%	-10.8%	11.2%	-12.2%	> 17	inhibition of growth at 50 µM (Trypanosoma brucei [9]): 82.6%; inhibition of growth at 50 µM (Leishmania infantum [17]): 34.1%; EC50 (Trypanosoma brucei [20]): 44.4 µM; inhibition of growth at 50 µM (Trypanosoma cruzi [18]): 89.3%; inhibition [19]: 9.49%
NC(=S)N/N=C/C=C/c1ccccc1	–	> 44 µM	76.1%	11.33%	-36.7%	7.23%	9.11%	44.1%	3.17%	82.8%	18.3%	-13.1%	2.37	129%	1.59 µM	84.5%	-2.97%	9.09%	-5.47%	> 1	inhibition of growth at 50 µM (Trypanosoma brucei [9]): 91.7%; inhibition of growth at 50 µM (Leishmania infantum [17]): 45.9%; EC50 (Trypanosoma brucei [20]): 16.9 µM; inhibition of growth at 50 µM (Trypanosoma cruzi [18]): 94.6%; inhibition [19]: 8.92%
N=C(N)c1ccc(OCCCCCOc2ccc(C(=N)N)cc2)cc1 [PENTAMIDINE]	10 µM	–	–	–	–	–	–	–	–	–	–	–	–	–	–	–	–	–	–	–	–

Source: ChEMBL document CHEMBL4196006, “Aryl thiosemicarbazones for the treatment of trypanosomatidic infections” (Eur J Med Chem, 2018)
